Only some compounds are listed: those with a hit (about 2.2% of all), similar ones and a draw of the others.
bCat KO growth: beta-catenin-lacking colon tumor cell growth suppression | viability, % at 10 µM | AID 818 | HCT116 beta-catenin knockout viability, CellTiter-Glo, 60 h; stronger effect = lower value | hit rate 1.5% among 140,000;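 active = viability at or under a set limit, the compound median less 4 SD, cut at about 6% in these data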;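 also: 0% = Hyamine 1622 control at 20 µM and 100% = untreated cell control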
PTEN del growth: PTEN-deleted cell growth suppression; HCT116 PTEN-null viability, CellTiter-Glo, 60 h; stronger effect = lower value; viability, % at 10 µM; hit rate 1.2% among 140,000; AID 827;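 active = viability at or below a set limit, 4 SD under the median of all tested compounds, cut at about 3.7% in these data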;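 also: PTEN knockout HCT116 line with beta catenin targeted HCT116 as companion control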
Autophagy HCS: alters autophagy in cells | MEF GFP-LC3 puncta imaging; test concentration mostly 10 µM | calls only at 10 µM (by protocol) | hit rate 0.98% among 190,000 | AID 463193;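 active = percentage of spot-positive cells more than 3 SD above its plate mean, without a fluorescence outlier flag or 80% toxicity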;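 also: spot-positive cell cutoff set from DMSO-treated cells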
Dynein transport: blocks dynein driven cargo transport along microtubules. z-score, hits read low. AID 1381. hit rate 0.47% among 220,000. 3617.4 mouse cells, GR-EGFP nuclear translocation imaging; test concentration mostly 20 µM; stimulated with dexamethasone, 1 µM; stronger effect = lower value;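 active = plate z-score of nuclear minus cytoplasmic receptor signal below a set negative limit, without overly bright fluorescence or cell loss, cut at about -3.5 in these data, passing the limit was not always enough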;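 also: z-score of nuclear minus cytoplasmic ring GR-EGFP intensity difference per well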
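medium = tetracycline-free induction medium containing charcoal-stripped FBS | also added = 1.0 µM final dexamethasone stimulus | schedule = 48 h induction, 1 h compound, 30 min dex at 37 °C | technique = fixed, Hoechst-stained cells imaged at 10x for EGFP | measure = GR-EGFP nuclear translocation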
SDO1 yeast rescue: restores growth of sdo1-depleted yeast. S. cerevisiae sdo1-depleted JHY4D growth rescue, OD600 30 h; stronger effect = higher value; pdr5 snq2 efflux-pump mutant strain. hit rate 0.21% among 140,000. AID 817. z-score at 10 µM;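 active = z-score above 3 at both the 24 hr and the 30 hr optical density reads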;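 also: z-score against mean and SD of all compound wells on the same plate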
Active calls of the source: *; i = inactive; . = no result given; + = active, no number.

SMILES | bCat KO growth | PTEN del growth | Autophagy HCS | Dynein transport | SDO1 yeast rescue
CCC(C)(C)n1nnnc1C(c1cc2cc(C)cc(C)c2[nH]c1=O)N1CCN(Cc2ccc3c(c2)OCO3)CC1 (centres undefined) | 71 | 67 | + | -0.35 | 1.1
COC(=O)C1=C(C)N(c2ccc(Cl)c(Cl)c2)C(=O)C1 | 3.6* | 3.6* | i | -3.3 | -1.7
Cc1ccccc1OCc1n[nH]c(=S)n1Cc1ccccc1 | 95 | 91 | + | -0.02 | -1.2
Clc1ccsc1-c1csc(-c2cccnc2)n1 | 47 | 46 | i | -0.96 | -1.4
CC1=Nc2ccccc2/C1=C\c1nc(-c2ccccc2)oc1O | 60 | 54 | i | -2 | -1.5
Cc1cccc(NC(=O)CN(c2ccc(F)cc2)S(C)(=O)=O)c1 | . | . | i | -0.53 | .
O=C(CSc1ncnc2sc3c(c12)CCCCC3)NCc1ccco1 | 27 | 27 | + | 0.25 | -1.8
CC1SC(c2ccc(Cl)cc2Cl)NC1=O (centres undefined) | 90 | 95 | i | 1.1 | -0.13
Fc1ccc(CNc2ncnc3c2cnn3-c2ccccc2)cc1 | 104 | 100 | + | 0.36 | -1.6
COCCSc1nnc(NC(=O)Cc2ccc(OC)cc2)s1 | . | . | i | -0.68 | .
COc1ccc(CCNC(=O)C(=O)NCc2ccc(Cl)cc2)cc1OC | . | . | i | -0.22 | .
Cc1c(C=O)c(Cl)n(C)c(=O)c1C#N | . | . | i | 1.8 | .
Cn1c(/C=C/c2ccc([N+](=O)[O-])o2)nc2ccccc2c1=O | 1.8* | 1.5* | i | -1.9 | -2.1
Cc1ccc(S(=O)(=O)N(C)c2c(C)ccc(S(=O)(=O)NC(C)(C)C)c2C)cc1 | . | . | i | 0.25 | .
CO/N=C(\CCC(=O)O)c1cccs1 | . | . | . | -0.65 | .
CCOC(=O)c1cnc2ccc(C(=O)OC)cc2c1Nc1ccc2c(c1)OCCO2 | 89 | 82 | + | -0.24 | 0.65
CN1CCN(Cc2nc3ccccc3c(=O)n2Cc2nc(-c3cccc([N+](=O)[O-])c3)cs2)CC1 | . | . | i | -1.1 | .
Cc1cccc(Nc2nc(N)c([N+](=O)[O-])c(N3CCCC(C)C3)n2)c1 (centres undefined) | 9 | 2.8* | i | 0.075 | -1.6
C=CCSc1nnc(NC(=O)c2ccc(Cl)nc2)s1 | 100 | 109 | i | -0.55 | -1.8
COc1ccc2cc(C(c3nnnn3C(C)(C)C)N3CCc4ccccc4C3)c(=O)[nH]c2c1 (centres undefined) | 3.5* | 4 | i | 0.5 | -0.32
CCCc1c2ccccc2nc2ccccc12 | 93 | 91 | i | 0.52 | -0.22
O=C(/C=C/c1ccccc1)Nc1scc(-c2ccccc2)c1C(=O)O | . | . | + | -0.6 | .
COc1ccc(C(=O)N/N=C/c2cccc3cccnc23)cc1 | 4.9* | 6 | i | 0.35 | 0.99
c1cnc2ccc(C(c3nnnn3C3CCCCC3)N3CCN(C4CCCCC4)CC3)cc2c1 (centres undefined) | . | . | + | -0.65 | .
O=C1N/C(=C/c2ccc(N3CCOCC3)cc2)C(=O)N1Cc1ccc(F)cc1 | 77 | 61 | i | -0.19 | -1.2
SMILES | bCat KO growth | PTEN del growth | Autophagy HCS | Dynein transport | SDO1 yeast rescue
O=C(O)c1ccc(-n2ccnc2)c([N+](=O)[O-])c1 | 90 | 90 | i | -0.36 | -0.36
Oc1ccc(CN2CCCCC2)c2cccnc12 | 2.3* | 1.2* | i | 1 | 1.4
C=CCNc1nc(NCc2ccccc2)c(C#N)c2c1CN(C)CC2 | 45 | 46 | i | -0.39 | -0.22
CC(=O)Nc1sc(C)c(C)c1C(=O)OCC(=O)Nc1cc(S(=O)(=O)N2CCCCC2)ccc1Cl | 40 | 3.1* | i | 1.5 | 0.08
Cc1ccc(-c2nc3cccnc3s2)cc1NC(=O)C1c2ccccc2Oc2ccccc21 | 53 | 49 | i | -0.68 | 0.49
COc1ccc2nc(Nc3nc(CSc4nnnn4-c4ccccc4)cc(=O)[nH]3)nc(C)c2c1 | 1.8* | 2.0* | + | -0.78 | 0.21
CCCn1c(CN2CCCCC2C)nc2c1c(=O)n(C)c(=O)n2C (centres undefined) | 77 | 73 | i | 0.99 | 1
O=C(c1ccc(-c2ccccc2)cc1)C1CCCN(Cc2ccncc2)C1 (centres undefined) | . | . | i | -0.89 | .
CC(=O)N(Cc1ccc(F)cc1)C1=C(NCCc2ccccc2)C(=O)c2ccccc2C1=O | 1.9* | 2.3* | i | 1.2 | -2
O=C(CSc1nc2ccccc2c(=O)n1CCCN1CCOCC1)N1CCN(c2ccccc2)CC1 | . | . | + | -0.26 | .
Cc1ccc(OCC(O)Cn2c(=N)n(Cc3ccccc3)c3ccccc32)cc1 (centres undefined) | 1.4* | 1.6* | i | -0.043 | -1
CCOc1ccc(NC(=O)Nc2cccn(Cc3ccccc3)c2=O)cc1 | . | . | i | 0.98 | .
Cc1cc2nc(-c3ccc(SCC(=O)NC(C)C)nc3)[nH]c2cc1C | . | . | i | -0.2 | .
CCc1cc2cc(C)cc(C)c2[nH]c1=S | . | . | i | 0.2 | .
Cc1ccc(C)c2[nH]c(=O)c(CN(CC3CCCO3)S(=O)(=O)c3ccc4c(c3)OCCO4)cc12 (centres undefined) | 73 | 65 | + | 1.5 | 0.45
CN1CCN(Cc2nc3ccccc3c(=O)n2Cc2nc(-c3ccc4ccccc4c3)cs2)CC1 | 0.8* | 0.7* | i | 1.3 | -2
CS(=O)(=O)Nc1cccc2cccnc12 | 11 | 12 | i | -0.037 | 0.6
Cc1cc(C)c(O)c(-c2cc(C(=O)Nc3ccc(S(=O)(=O)N4CCOCC4)cc3)[nH]n2)c1 | 2.3* | 1.2* | i | 4 | 0.43
COCCCn1c(=O)/c(=C\c2ccccc2OC(F)F)s/c1=C(/C#N)C(=O)NCCOC | . | . | . | 0.41 | .
O=[N+]([O-])c1ccc(N=Nc2ccc(O)cc2O)cc1 | 1.9* | 2.4* | i | -0.56 | 0.04
c1ccc(Cn2nnc3c(NCc4ccc5c(c4)OCO5)nc(C4CC4)nc32)cc1 | 17 | 12 | + | 0.49 | -0.62
COc1ccc(C2c3c(ncn(CCN4CCOCC4)c3=N)Oc3ccc4ccccc4c32)cc1 (centres undefined) | 1.5* | 1.1* | i | 2.4 | -0.71
CC(C)(C)CC(=O)Nc1nnc(C(F)(F)F)s1 | 78 | 87 | i | -0.61 | 0.89
CCOC(=O)CNC(=O)c1cn(CC(C)C)c(=O)c2cc(OC)c(OC)cc12 | 94 | 102 | i | 0.16 | 0.15
COc1cc(/C=N/NC(=O)c2c(-c3ccccc3)noc2C)ccc1O | 91 | 105 | i | -0.84 | -0.15
SMILES | bCat KO growth | PTEN del growth | Autophagy HCS | Dynein transport | SDO1 yeast rescue
Cn1c(C(=O)NC2CCCCC2)cc2c(=O)n(C)c3ccccc3c21 | 3.4* | 19 | i | 0.36 | -0.3
CCOC(=O)C1(Cc2ccccc2)CCN(Cc2ccon2)CC1 | . | . | + | 0.075 | .
CN(C)CCCN1C(=O)c2cccc3c([N+](=O)[O-])ccc(c23)C1=O | 1.4* | 1.6* | i | -0.39 | -2.1
CCOC(=O)c1cc(-c2ccccc2)n(CC(=O)O)c1C | 97 | 90 | + | 0.022 | 0.62
Cc1cccc2c(N=Nc3ccc(S(=O)(=O)Nc4ccc(Cl)cc4)cc3[N+](=O)[O-])c(O)[nH]c12 | . | . | i | -0.12 | .
CCOC(=O)C1=C(Cc2ccc(F)cc2)C(=O)c2ccccc2C1=O | 69 | 65 | i | -1.7 | -1.2
CC1CCN(S(=O)(=O)c2ccc3c(c2)C(=NO)c2cc(S(=O)(=O)N4CCC(C)CC4)ccc2-3)CC1 | 0.8* | 1.2* | + | 1.9 | -0.57
CCOc1cc(CNC2CCCC2)cc(Cl)c1OCc1ccccc1 | 1.6* | 1.8* | i | 2.3 | -1

Screens: PubChem, several laboratories
